Sampled rows, rich in hits. Any-hit rate of the full collection: about 3.7%.
KCNQ1 block: inhibitors of human KCNQ1 channel, primary screen, cell-based, thallium flux, high-throughput. CHO-K1 KCNQ1, FluxOR thallium flux fluorescence; active compounds read high. B-score at 10 µM. actives 1.3% (n = 310,000). AID 2642, 2010;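 active means compounds whose thallium flux B-score, printed positive for inhibition, exceeds three library SD while starting fluorescence stays within three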;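 further: channel opened by potassium depolarization with thallium stimulus after 20 min compound exposure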
KCNK3 inh: human KCNK3 channel inhibitors, primary screen, CHO cells, FluxOR thallium flux, B-score. FluxOR fluorescence; active compounds read low. B-score at 10 µM. actives 0.84% (n = 340,000). AID 602410, 2012;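 active means B-score under library mean minus 4 SD, starting fluorescence ratio at most library mean plus 5 SD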;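 further: more negative B-score means stronger inhibition of thallium flux through KCNK3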
KCNK9 block: KCNK9 potassium channel inhibitors, primary screen, HEK293 cells, thallium flux. FluxOR thallium flux fluorescence; active compounds read low. B-score at 10 µM. actives 1.2% (n = 310,000). Potassium channel subfamily K member 9 (Homo sapiens), Q9NPC2;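 active means ratio B-score over 3 SD below the library mean, with starting fluorescence within 5 SD of its mean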;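 further: negative B-score means less thallium flux so channel inhibition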
KCNQ1 pot: potentiators or activators of KCNQ1 channel, primary screen, cell-based, thallium flux, high-throughput; actives 0.35% (n = 310,000); CHO-K1 KCNQ1, thallium flux FluxOR fluorescence; active compounds read high; AID 2648, 2010; Potassium voltage-gated channel subfamily KQT member 1 (Homo sapiens), P51787; B-score at 10 µM;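 active means fluorescence ratio B-score, a plate-corrected score, at least three library SD, with initial intensity B-score within 5 SD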
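System: CHO-K1 cells stably expressing KCNQ1 / Medium: assay buffer for compound exposure, DMSO matched across wells / Reagent: thallium- and potassium-containing depolarizing buffer / Compound: one concentration, matched DMSO / Incubation: 20 min compound pretreatment at room temperature / Measured by: kinetic FluxOR fluorescence, 10 s baseline plus 110 s post-stimulus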
Kir21 inh: inhibitors of mouse Kir2.1 inward-rectifier potassium channel; B-score at 10 µM; AID 1672, 2009; actives 0.85% (n = 310,000); HEK293-Kir2.1, FluxOR thallium flux fluorescence; active compounds read low;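 active means fluorescence ratio B-score at or below minus 3 SD of library scores, with starting-brightness B-score within 2 SD, cut at about -4.2 in these data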;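 further: channel flux triggered by added potassium and thallium sulfate stimulus; B-score of peak minus minimum fluorescence over baseline after thallium stimulus; more negative B-score means stronger Kir2.1 block with less thallium influx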
hERG protect: hERG rescue from dofetilide block, primary screen, cell-based, CHO-hERG, FluxOR thallium flux, dofetilide IC70; Voltage-gated inwardly rectifying potassium channel KCNH2 (Homo sapiens), Q12809; dofetilide IC70 present; activation (rescue from dofetilide block), less the hit threshold, % at 10 µM; actives 0.51% (n = 310,000); AID 1511, 2009;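 active means activation above the mean of controls blocked by dofetilide plus 5 SD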;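 further: thallium influx through hERG after potassium depolarization seen as dye fluorescence rise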
Large screens that a line does not name were inactive.

O=c1cnc2cc([N+](=O)[O-])ccc2[nH]1	none
Cc1ccc(C)c(NC(=O)c2nc(-c3ccccc3)n(-c3ccccc3)n2)c1	none
COc1ccc(C2c3ccc4ccccc4c3Oc3ncn(CCO)c(=N)c32)cc1OC (configuration not stated)	none
Cc1ccc(S(=O)(=O)CC(=O)Nc2nc(-c3ccccc3)cs2)cc1	KCNQ1 block 6
O=C(Nc1cccc(Cl)c1)Nc1nc(-c2ccc(Cl)cc2)cs1	KCNQ1 block 8
Cc1noc(C)c1CSc1nnc(-c2ccccc2)n1N	none
S=C(Nc1ccccc1)Nc1cc(Cl)ccc1Oc1ccccc1	KCNQ1 block 9
